{"data": "Published values of several laboratories", "target": "Mu-type opioid receptor (Oprm1, Rattus norvegicus, UniProt P33535)", "note": "Compare with care: the assays were run in different laboratories."}
{"SMILES": "NC(N)=Nc1ccc2[nH]c3c(c2c1)C[C@@]1(O)[C@H]2Cc4ccc(O)c5c4[C@@]1(CCN2CC1CC1)[C@H]3O5", "test": "ligand displacement, radioligand", "conditions": "cell membranes", "Ki": "9.04 nM"}
{"SMILES": "Cc1cc(O)cc(C)c1C[C@H](N)C(=O)N[C@H](C)C(=O)NCC(=O)N[C@@H](Cc1ccc(Cl)cc1)C(=O)N(C)CCC[C@@]1(c2ccc(F)cc2)OCc2cc(C#N)ccc21", "test": "cell-free assay", "Ki": "12 nM"}
{"SMILES": "Oc1cccc([C@]23CCC[C@H]([C@H]2O)N(CC=Cc2ccccc2)CC3)c1", "test": "ligand displacement, radioligand", "Ki": "0.74 nM"}
{"SMILES": "Cc1cc(O)cc(C)c1C[C@H](N)C(=O)N1CCc2ccc(Cc3ccc([N+](=O)[O-])cc3)cc2C1", "test": "ligand displacement, radioligand", "conditions": "cell membranes", "Ki": "2.6 nM"}
{"SMILES": "Cc1cccc(C)c1C[C@H](NC(=O)[C@@H](CCCNC(=N)N)NC(=O)[C@@H](N)Cc1c(C)cc(O)cc1C)C(=O)N[C@@H](CCCCN)C(N)=O", "test": "ligand displacement, radioligand", "conditions": "cell membranes", "Ki": "0.00935 nM"}
{"SMILES": "Cc1cc(O)cc(C)c1C[C@H](N)C(=O)N1CCc2ccc(Cc3cccc(N)c3)cc2C1", "test": "ligand displacement, radioligand", "conditions": "cell membranes", "Ki": "9.7 nM"}
{"SMILES": "Cc1cc(C)c(C[C@H](NC(=O)[C@@H](CCCNC(=N)N)NC(=O)[C@@H](N)Cc2c(C)cc(O)cc2C)C(=O)N[C@@H](CCCCN)C(N)=O)c(C)c1", "test": "ligand displacement, radioligand", "conditions": "cell membranes", "Ki": "0.158 nM"}
{"SMILES": "Cc1cc(O)cc(C)c1C[C@H](N)C(=O)N1Cc2ccccc2CC1C(=O)NCC(=O)NC(Cc1ccc(Cl)cc1)C(=O)N(C)CCC[C@@]1(c2ccc(F)cc2)OCc2cc(C#N)ccc21 (stereo in doubt)", "test": "cell-free assay", "Ki": "35 nM"}
{"SMILES": "N=C(N)NCCC[C@@H]1NC(=O)[C@H](Cc2ccc(O)cc2)NC(=O)[C@@H](CCCCN)NC(=O)[C@@H](Cc2ccccc2)NC1=O", "test": "ligand displacement, radioligand", "conditions": "cell membranes", "Ki": "171 nM"}
{"SMILES": "Cc1cccc(Cc2ccc3c(c2)CN(C(=O)[C@@H](N)Cc2c(C)cc(O)cc2C)CC3)c1", "test": "ligand displacement, radioligand", "conditions": "cell membranes", "Ki": "3.1 nM"}
{"SMILES": "Cc1cc(O)cc(C)c1C[C@H](C)C(=O)N[C@@H]1C/C=C\\CC[C@@H](C(N)=O)NC(=O)[C@H](Cc2ccccc2)NC(=O)[C@H](Cc2ccccc2)NC1=O", "test": "ligand displacement, radioligand", "conditions": "cell membranes", "Ki": "7.44 nM"}
{"SMILES": "Cc1cc(O)cc(C)c1C[C@H](N)C(=O)N1CCc2ccc(Cc3cccc([N+](=O)[O-])c3)cc2C1", "test": "ligand displacement, radioligand", "conditions": "cell membranes", "Ki": "3.1 nM"}
{"SMILES": "CCCC[C@@H](NC(=O)[C@@H](N)Cc1ccc(O)cc1)C(=O)NCC(=O)N[C@@H](Cc1ccc(F)cc1)C(=O)N(C)CCC[C@@]1(c2ccc(F)cc2)OCc2cc(C#N)ccc21", "test": "cell-free assay", "Ki": "16 nM"}
{"SMILES": "C[C@@H](NC(=O)C[C@@H](N)Cc1ccc(O)cc1)C(=O)NCC(=O)N[C@@H](Cc1ccccc1)C(=O)NNC(=O)[C@H](Cc1ccccc1)NC(=O)CNC(=O)[C@@H](C)NC(=O)C[C@@H](N)Cc1ccc(O)cc1", "test": "ligand displacement, radioligand", "Ki": "62 nM"}
